“Also recorded” adds a separate entry of the source.
Experiment: Safety and tolerability in iMATRIX-cobi Phase I/II study
Format: in vivo, human
Summary of the method: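 Patients aged 6 months to <30 years with relapsed/refractory solid tumors with MAPK pathway involvement. Oral test compound (20-mg tablet or suspension, with/without food) on Days 1–21 of 28-day cycles. Cumulative weekly weight-based dose rounded to 20 mg, capped at 60 mg/day. Rolling 6 escalation in cohorts of 3–6. Eye exams including OCT at baseline, cycle 1 Days 8/15, and each later cycle Day 1. All dosed patients evaluated.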

[1] = Dose escalation tablet (n = 18)

## O=C(c1ccc(F)c(F)c1Nc1ccc(I)cc1F)N1CC(O)([C@@H]2CCCCN2)C1 [cobimetinib]
[1]
  Treatment-related AE: Encephalopathy, G3: 1 (6) n (%)
  Treatment-related AE: Encephalopathy, G4: 0 n (%)
  Treatment-related AE: Erythema, G1: 2 (11) n (%)
  Treatment-related AE: Erythema, G2: 0 n (%)
  Treatment-related AE: Erythema, G3: 0 n (%)
  Treatment-related AE: Erythema, G4: 0 n (%)
  Treatment-related AE: Fatigue, G1: 2 (11) n (%)
  Treatment-related AE: Fatigue, G2: 0 n (%)
  Treatment-related AE: Fatigue, G3: 0 n (%)
  Treatment-related AE: Fatigue, G4: 0 n (%)
  Treatment-related AE: Headache, G1: 1 (6) n (%)
  Treatment-related AE: Headache, G2: 0 n (%)
  Treatment-related AE: Headache, G3: 1 (6) n (%)
  Treatment-related AE: Headache, G4: 0 n (%)
  Treatment-related AE: Nausea, G1: 3 (17) n (%)
  Treatment-related AE: Nausea, G2: 0 n (%)
  Treatment-related AE: Nausea, G3: 0 n (%)
  Treatment-related AE: Nausea, G4: 0 n (%)
  Treatment-related AE: Paronychia, G1: 0 n (%)
  Treatment-related AE: Paronychia, G2: 0 n (%)
  Treatment-related AE: Paronychia, G3: 0 n (%)
  Treatment-related AE: Paronychia, G4: 0 n (%)
  Treatment-related AE: Rash, G1: 3 (17) n (%)
  Treatment-related AE: Rash, G2: 0 n (%)
  Treatment-related AE: Rash, G3: 0 n (%)
  Treatment-related AE: Rash, G4: 0 n (%)
  Treatment-related AE: Transaminases increased, G1: 0 n (%)
  Treatment-related AE: Transaminases increased, G2: 0 n (%)
  Treatment-related AE: Transaminases increased, G3: 0 n (%)
  Treatment-related AE: Transaminases increased, G4: 0 n (%)
  Treatment-related AE: Vomiting, G1: 1 (6) n (%)
  Treatment-related AE: Vomiting, G2: 2 (11) n (%)
  Treatment-related AE: Vomiting, G3: 0 n (%)
  Treatment-related AE: Vomiting, G4: 0 n (%)
  Treatment-related AE: Weight increased, G1: 0 n (%)
  Treatment-related AE: Weight increased, G2: 0 n (%)
  Treatment-related AE: Weight increased, G3: 1 (6) n (%)
  Treatment-related AE: Weight increased, G4: 0 n (%)
Dose expansion (n = 12)
  Any treatment-related AE, G1: 3 (25) n (%)
  Any treatment-related AE, G2: 3 (25) n (%)
  Any treatment-related AE, G3: 3 (25) n (%)
  Any treatment-related AE, G4: 2 (17) n (%)
  Treatment-related AE: ALT increased, G1: 1 (8) n (%)
  Treatment-related AE: ALT increased, G2: 0 n (%)
  Treatment-related AE: ALT increased, G3: 0 n (%)
  Treatment-related AE: ALT increased, G4: 0 n (%)
  Treatment-related AE: AST increased, G1: 1 (8) n (%)
  Treatment-related AE: AST increased, G2: 0 n (%)
  Treatment-related AE: AST increased, G3: 1 (8) n (%)
  Treatment-related AE: AST increased, G4: 0 n (%)
  Treatment-related AE: Abdominal pain, G1: 3 (25) n (%)
  Treatment-related AE: Abdominal pain, G2: 0 n (%)
  Treatment-related AE: Abdominal pain, G3: 0 n (%)
  Treatment-related AE: Abdominal pain, G4: 0 n (%)
  Treatment-related AE: Anemia, G1: 1 (8) n (%)
  Treatment-related AE: Anemia, G2: 0 n (%)
  Treatment-related AE: Anemia, G3: 1 (8) n (%)
  Treatment-related AE: Anemia, G4: 0 n (%)
  Treatment-related AE: Asthenia, G1: 0 n (%)
  Treatment-related AE: Asthenia, G2: 0 n (%)
  Treatment-related AE: Asthenia, G3: 1 (8) n (%)
  Treatment-related AE: Asthenia, G4: 0 n (%)
  Treatment-related AE: Blood CPK increased, G1: 0 n (%)
  Treatment-related AE: Blood CPK increased, G2: 0 n (%)
  Treatment-related AE: Blood CPK increased, G3: 1 (8) n (%)
  Treatment-related AE: Blood CPK increased, G4: 1 (8) n (%)
  Treatment-related AE: Chorioretinopathy, G1: 0 n (%)
  Treatment-related AE: Chorioretinopathy, G2: 0 n (%)
  Treatment-related AE: Chorioretinopathy, G3: 0 n (%)
  Treatment-related AE: Chorioretinopathy, G4: 0 n (%)
  Treatment-related AE: Constipation, G1: 0 n (%)
  Treatment-related AE: Constipation, G2: 0 n (%)
  Treatment-related AE: Constipation, G3: 0 n (%)
  Treatment-related AE: Constipation, G4: 0 n (%)
  Treatment-related AE: Decreased appetite, G1: 1 (8) n (%)
  Treatment-related AE: Decreased appetite, G2: 0 n (%)
  Treatment-related AE: Decreased appetite, G3: 0 n (%)
  Treatment-related AE: Decreased appetite, G4: 0 n (%)
  Treatment-related AE: Dermatitis acneiform, G1: 1 (8) n (%)
  Treatment-related AE: Dermatitis acneiform, G2: 0 n (%)
  Treatment-related AE: Dermatitis acneiform, G3: 0 n (%)
  Treatment-related AE: Dermatitis acneiform, G4: 0 n (%)
  Treatment-related AE: Diarrhea, G1: 4 (33) n (%)
  Treatment-related AE: Diarrhea, G2: 0 n (%)
  Treatment-related AE: Diarrhea, G3: 0 n (%)
  Treatment-related AE: Diarrhea, G4: 0 n (%)
  Treatment-related AE: Dry skin, G1: 1 (8) n (%)
  Treatment-related AE: Dry skin, G2: 0 n (%)
  Treatment-related AE: Dry skin, G3: 0 n (%)
  Treatment-related AE: Dry skin, G4: 0 n (%)
  Treatment-related AE: Encephalopathy, G1: 0 n (%)
  Treatment-related AE: Encephalopathy, G2: 0 n (%)
  Treatment-related AE: Encephalopathy, G3: 0 n (%)
  Treatment-related AE: Encephalopathy, G4: 1 (8) n (%)
  Treatment-related AE: Erythema, G1: 0 n (%)
  Treatment-related AE: Erythema, G2: 0 n (%)
  Treatment-related AE: Erythema, G3: 0 n (%)
  Treatment-related AE: Erythema, G4: 0 n (%)
  Treatment-related AE: Fatigue, G1: 2 (17) n (%)
  Treatment-related AE: Fatigue, G2: 0 n (%)
  Treatment-related AE: Fatigue, G3: 0 n (%)
  Treatment-related AE: Fatigue, G4: 0 n (%)
  Treatment-related AE: Headache, G1: 1 (8) n (%)
  Treatment-related AE: Headache, G2: 0 n (%)
  Treatment-related AE: Headache, G3: 0 n (%)
  Treatment-related AE: Headache, G4: 0 n (%)
  Treatment-related AE: Nausea, G1: 1 (8) n (%)
  Treatment-related AE: Nausea, G2: 0 n (%)
  Treatment-related AE: Nausea, G3: 0 n (%)
  Treatment-related AE: Nausea, G4: 0 n (%)
  Treatment-related AE: Paronychia, G1: 0 n (%)
  Treatment-related AE: Paronychia, G2: 0 n (%)
  Treatment-related AE: Paronychia, G3: 0 n (%)
  Treatment-related AE: Paronychia, G4: 0 n (%)
  Treatment-related AE: Rash, G1: 0 n (%)
  Treatment-related AE: Rash, G2: 1 (8) n (%)
  Treatment-related AE: Rash, G3: 0 n (%)
  Treatment-related AE: Rash, G4: 0 n (%)
  Treatment-related AE: Transaminases increased, G1: 0 n (%)
  Treatment-related AE: Transaminases increased, G2: 0 n (%)
  Treatment-related AE: Transaminases increased, G3: 0 n (%)
  Treatment-related AE: Transaminases increased, G4: 0 n (%)
  Treatment-related AE: Vomiting, G1: 4 (33) n (%)
  Treatment-related AE: Vomiting, G2: 0 n (%)
  Treatment-related AE: Vomiting, G3: 0 n (%)
  Treatment-related AE: Vomiting, G4: 0 n (%)
  Treatment-related AE: Weight increased, G1: 0 n (%)
  Treatment-related AE: Weight increased, G2: 0 n (%)
  Treatment-related AE: Weight increased, G3: 1 (8) n (%)
  Treatment-related AE: Weight increased, G4: 0 n (%)
Dose escalation suspension
  AESI aspartate aminotransferase increased: 12%
  AESI epistaxis: 12%
Dose escalation tablet
  AESI aspartate aminotransferase increased: 6%
  AESI epistaxis: 17%
Eleven deaths, all due to PD
  Deaths on study: 20%
expansion
  AESI aspartate aminotransferase increased: 17%
  AESI creatine phosphokinase increased: 17%
  Adverse events of special interest (AESI): 50%
  TRAEs leading to cobimetinib withdrawal: 8%
overall, six patients
  TRAEs leading to cobimetinib withdrawal: 11%
Six patients, dose escalation, cycle 1
  Patients with DLTs: 11%
Suspension dose escalation
  Adverse events of special interest (AESI): 50%
  TRAEs leading to cobimetinib withdrawal: 15%
Suspension dose escalation, 1.0 mg/kg
  TRAEs leading to cobimetinib withdrawal (events): grade 2 epitheliopathy/keratitis
Suspension dose escalation, 1.33 mg/kg
  TRAEs leading to cobimetinib withdrawal (events): grade 4 chorioretinopathy; also recorded: grade 2 ECG QT prolonged; also recorded: grade 1 serous retinal detachment
suspension, Days 1–21 of 28-day cycle
  Pediatric recommended Phase II dose (RP2D), suspension: 1.0 mg/kg
Tablet dose escalation
  TRAEs leading to cobimetinib withdrawal: 6%
Tablet dose escalation, 1.0 mg/kg
  TRAEs leading to cobimetinib withdrawal (events): grade 2 retinal detachment
tablet, Days 1–21 of 28-day cycle
  Pediatric recommended Phase II dose (RP2D), tablet: 0.8 mg/kg

From publication PMC9217999 (Targeted Oncology, 2022)
